Laboratory results: ChEMBL document CHEMBL1833799, “Glionitrin B, a cancer invasion inhibitory diketopiperazine produced by microbial coculture” (2011)
Activity calls are given as the source filed them. No cut-off for these calls is given here.

Columns and labels:
DU-145 [1] = assay: Antiinvasive activity against human DU145 cells at 15 to 60 uM after 24 hrs by cell invasion assay; type: functional, cell-based
Method in brief: (§1)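 DU145 prostate cancer cells grown at 37 °C, humidified 5% CO2, in medium with serum, 100 units/mL penicillin and 100 μg/mL streptomycin. Cells exposed to compound for 24 h, then in vitro invasiveness measured with a commercial cell invasion assay kit per the maker's protocol. Inhibition expressed relative to an untreated group.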

DU-145 [2] = assay: Cytotoxicity against human DU145 cells at 2.5 to 80 uM after 24 hrs by cell counting kit analysis; type: functional, cell-based
Method in brief: (§2)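 DU145 cells cultured at 37 °C in humidified 5% CO2 with serum and penicillin/streptomycin. Cells treated with a range of compound concentrations for 24 h, then viability read with Cell Counting Kit-8 per the manufacturer. Viability expressed relative to an untreated group. Paclitaxel (0.1 μM) served as positive control.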

DU-145 [3] = assay: Inhibition of human DU145 cells invasion at 60 uM after 24 hrs by cell invasion assay; type: functional; conditions: DU-145, 24 h; method in brief: as §1
DU-145 [4] = assay: Cytotoxicity against human DU145 cells at 0.25 to 8 uM after 24 hrs by cell counting kit analysis; type: functional, cell-based; method in brief: as §2
DU-145 [5] = assay: Antiinvasive activity against human DU145 cells at 0.2 uM after 24 hrs by cell invasion assay; type: functional, cell-based; method in brief: as §1
DU-145 [6] = assay: Antiinvasive activity against human DU145 cells after 24 hrs by cell invasion assay; type: functional, cell-based
Method in brief: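 DU145 cells grown with serum, 100 units/mL penicillin and 100 μg/mL streptomycin at 37 °C in humidified 5% CO2. Cells were exposed to test compounds at the indicated concentrations for 24 h. In vitro invasiveness was then measured with a commercial cell invasion kit per the manufacturer's protocol and expressed as inhibition relative to an untreated group.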

DU-145 [7] = assay: Decrease in MMP9 mRNA level in human DU145 cell by RT-PCR analysis; type: functional, cell-based
Method in brief: (§3)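 DU145 cells were exposed to compounds for 18 h. Total RNA was isolated by spin column and reverse-transcribed to cDNA. PCR used 100 ng cDNA aliquots: 94 °C for 5 min, then 32 cycles of 94 °C for 30 s, 58 °C for 30 s and 72 °C for 1 min. Products were assessed for MMP-2 and MMP-9 transcript levels.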

DU-145 [8] = assay: Decrease in MMP2 mRNA level in human DU145 cell by RT-PCR analysis; type: functional, cell-based; method in brief: as §3
DU-145 [9] = assay: Cytotoxicity against human DU145 cells at 0.1 uM after 24 hrs by cell counting kit analysis; type: functional
Method in brief: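 DU145 cells were cultured in serum-supplemented medium with penicillin/streptomycin at 37 °C in 5% CO2. They were exposed to a range of compound concentrations for 24 h. Viability was read with the CCK-8 kit per the manufacturer's instructions and expressed as a percentage of an untreated group. Paclitaxel at 0.1 μM served as the positive control.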

## CS[C@]1(CO)C(=O)N2[C@H]3C(=CC=C[C@@H]3O)C[C@@]2(SC)C(=O)N1C [BIS(DETHIO)BIS(METHYLTHIO)GLIOTOXIN]
DU-145 [1]
  Activity: inactive
DU-145 [2]
  Activity: inactive
DU-145 [3]
  inhibition at 60 µM: 22%

## CN1C(=O)[C@@]23Cc4ccc([N+](=O)[O-])cc4N2C(=O)[C@@]1(CO)SS3
DU-145 [4]
  Activity: Active
DU-145 [2]
  Activity: Active
DU-145 [5]
  Activity: inactive

## CS[C@@]1(CO)C(=O)N2c3cc([N+](=O)[O-])ccc3C[C@]2(SC)C(=O)N1C [GLIONITRIN B]
DU-145 [6]
  Activity: Dose-dependent effect
DU-145 [7]
  Activity: Dose-dependent effect
DU-145 [8]
  Activity: Dose-dependent effect
DU-145 [2]
  Activity: inactive
DU-145 [3]
  inhibition at 60 µM: 46%

## CC(=O)O[C@H]1C(=O)[C@@]2(C)[C@H]([C@H](OC(=O)c3ccccc3)[C@]3(O)C[C@H](OC(=O)[C@H](O)[C@@H](NC(=O)c4ccccc4)c4ccccc4)C(C)=C1C3(C)C)[C@]1(OC(C)=O)CO[C@@H]1C[C@@H]2O [PACLITAXEL]
DU-145 [9]
  Activity: 18.9%

## CN1C(=O)[C@]23CC4=CC=C[C@H](O)[C@H]4N2C(=O)[C@@]1(CO)SS3
DU-145 [4]
  Activity: Active
DU-145 [2]
  Activity: Active
DU-145 [5]
  Activity: inactive
